Activity calls are given as the source filed them. The calls are words filed in the database; no cut-off is given here. Bridge positions count the residues as written; N and C are the ends. Square brackets hold non-standard residues; d marks the D form. Peptide text beside a SMILES is read from it. I, II: the chains in the order shown. * marks the point of attachment. X1 = COc1cc2c(c(OC)c1OC)-c1ccc(OC)c(=O)cc1[C@@H](N(C(C)=O)C(=O)[C@H](CS)N*)CC2; X2 = O=C(CCS[C@@H]1O[C@H](CO)[C@H](O)[C@H](O)[C@H]1O)*; βGal = OC[C@H]1O[C@@H](*)[C@H](O)[C@@H](O)[C@H]1O; Dap = NC[C@H](N)C(=O)O; Mpa = O=C(O)CCS Where only a bound is given, the exact number is not on record here.

The test system of series [1] is Jurkat. Kind of series: Cytotoxicity against human Jurkat cells assessed as dead cells at 5 uM after 48 hrs by propidium iodide-based FACS flow cytometry. The format is functional. The gist of the method: (§1)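 Jurkat cells were grown in RPMI with 10% FCS, penicillin/streptomycin and L-glutamine at 37 °C and 5% CO2. They were seeded at 50,000 cells/mL and cultured overnight, then given compound from sterile water stock and held 48 h. Propidium iodide was added 2 min before FACS (excitation 488 nm). Dead cells were counted at 5 µM final. LD50 was derived from dose–response curves.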
In general terms: Flow cytometry measures light scatter and fluorescence of single cells or particles in a stream.

Series [2] relates to Jurkat. In words: Cytotoxicity against human Jurkat cells after 48 hrs. The format is functional. To be noted: read-out: LD50 (the source's name). The gist of the method: as §1
The subject of a further series is MEF. Kind of series: Cytotoxicity against MEF cells assessed as dead cells at 5 uM after 48 hrs by visual cell counting under the microscope. The following applies: mouse.
The subject of series [3] is Jurkat. In words: Cytotoxicity against human Jurkat cells at 5 uM after 48 hrs. It is filed as functional, cell-based. The gist of the method: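 Jurkat cells (RPMI, 10% FCS, 37 °C, 5% CO2) seeded at 50,000 cells per mL, grown overnight, then dosed with colchicine–dendrimer conjugate at 5 μM final from sterile water stock. After 48 h, propidium iodide added 2 min before FACS (excitation 488 nm); dead vs healthy cells counted, reported as % dead cells.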

In the case of `COc1cc2c(c(OC)c1OC)-c1ccc(OC)c(=O)cc1[C@@H](NC(C)=O)CC2` [COLCHICINE], the Activity with Jurkat [1] came out at 85%; in the series on MEF, 57%. Also, the CC50 with Jurkat [2] was found to be 20 nM.
In the case of `COc1cc2c(c(OC)c1OC)-c1ccc(OC)c(=O)cc1[C@@H](N(C(C)=O)C(=O)[C@H](CS)NC(=O)[C@H](CC(=O)O)NC(=O)[C@H](CC(C)C)NC(=O)[C@H](Cc1ccc(O)cc1)NC(=O)[C@@H](NC(=O)[C@H](CNC(=O)[C@H](C)NC(=O)[C@H](CO)NC(=O)[C@H](CC(=O)O)NC(=O)[C@H](Cc1ccccc1)NC(=O)CCS[C@@H]1O[C@H](CO)[C@H](O)[C@H](O)[C@H]1O)NC(=O)[C@H](C)NC(=O)[C@H](CO)NC(=O)[C@H](CC(=O)O)NC(=O)[C@H](Cc1ccccc1)NC(=O)CCS[C@@H]1O[C@H](CO)[C@H](O)[C@H](O)[C@H]1O)[C@@H](C)O)CC2` (I: [Mpa](βGal)FDSA[Dap]TYLD-X1 / II: [Mpa](βGal)FDSA; amide I:6-II:C) [listing 1 of 2 here], in the series with Jurkat [1], the Activity result is “<=91%”. Also, the CC50 in the series with Jurkat [2] stood at 1530 nM.
As for `COc1cc2c(c(OC)c1OC)-c1ccc(OC)c(=O)cc1[C@@H](N(C(C)=O)C(=O)[C@H](CS)NC(=O)[C@H](CC(=O)O)NC(=O)[C@H](CC(C)C)NC(=O)[C@H](Cc1ccc(O)cc1)NC(=O)[C@@H](NC(=O)[C@H](CNC(=O)[C@H](C)NC(=O)[C@H](CO)NC(=O)[C@H](CC(=O)O)NC(=O)[C@H](Cc1ccccc1)NC(=O)CCS[C@@H]1O[C@H](CO)[C@H](O)[C@H](O)[C@H]1O)NC(=O)[C@H](C)NC(=O)[C@H](CO)NC(=O)[C@H](CC(=O)O)NC(=O)[C@H](Cc1ccccc1)NC(=O)CCS[C@@H]1O[C@H](CO)[C@H](O)[C@H](O)[C@H]1O)[C@@H](C)O)CC2` (I: [Mpa](βGal)FDSA[Dap]TYLD-X1 / II: [Mpa](βGal)FDSA; amide I:6-II:C) [listing 2 of 2 here], the Activity in the series with MEF is on record as 68%.
Take `COc1cc2c(c(OC)c1OC)-c1ccc(OC)c(=O)cc1[C@@H](N(C(C)=O)C(=O)[C@H](CS)NC(=O)[C@H](CC(=O)O)NC(=O)[C@H](CC(C)C)NC(=O)[C@H](Cc1ccc(O)cc1)NC(=O)[C@@H](NC(=O)[C@H](CNC(=O)[C@H](C)NC(=O)[C@H](CO)NC(=O)[C@H](CC(N)=O)NC(=O)[C@H](Cc1ccccc1)NC(=O)CCS[C@@H]1O[C@H](CO)[C@H](O)[C@H](O)[C@H]1O)NC(=O)[C@H](C)NC(=O)[C@H](CO)NC(=O)[C@H](CC(N)=O)NC(=O)[C@H](Cc1ccccc1)NC(=O)CCS[C@@H]1O[C@H](CO)[C@H](O)[C@H](O)[C@H]1O)[C@@H](C)O)CC2` (I: [Mpa](βGal)FNSA[Dap]TYLD-X1 / II: [Mpa](βGal)FNSA; amide I:6-II:C) [listing 1 of 2 here]: the Activity in the series on Jurkat [1] amounted to 19%. The CC50 in the series with Jurkat [2] came to 5520 nM.
`COc1cc2c(c(OC)c1OC)-c1ccc(OC)c(=O)cc1[C@@H](N(C(C)=O)C(=O)[C@H](CS)NC(=O)[C@H](CCCCNC(=O)CCS[C@@H]1O[C@H](CO)[C@H](O)[C@H](O)[C@H]1O)NC(=O)[C@H](Cc1ccccc1)NC(=O)[C@H](CCCNC(=N)N)NC(=O)[C@H](CC(N)=O)NC(=O)[C@H](CNC(=O)[C@@H](NC(=O)[C@H](CCC(=O)O)NC(=O)[C@H](CC(N)=O)NC(=O)CNC(=O)CCS[C@@H]1O[C@H](CO)[C@H](O)[C@H](O)[C@H]1O)[C@@H](C)O)NC(=O)[C@@H](NC(=O)[C@H](CCC(=O)O)NC(=O)[C@H](CC(N)=O)NC(=O)CNC(=O)CCS[C@@H]1O[C@H](CO)[C@H](O)[C@H](O)[C@H]1O)[C@@H](C)O)CC2` (I: [Mpa](βGal)GNET[Dap]NRFK(X2)-X1 / II: [Mpa](βGal)GNET; amide I:6-II:C): the result with Jurkat [3] was inactive.
As for `CC[C@H](C)[C@H](NC(=O)[C@@H]1CCCN1C(=O)[C@H](CNC(=O)[C@@H]1CCCN1C(=O)CNC(=O)[C@H](CC(=O)O)NC(=O)[C@H](CCCCNC(=O)CCS[C@@H]1O[C@H](CO)[C@H](O)[C@H](O)[C@H]1O)NC(=O)CCS[C@@H]1O[C@H](CO)[C@H](O)[C@H](O)[C@H]1O)NC(=O)[C@@H]1CCCN1C(=O)CNC(=O)[C@H](CC(=O)O)NC(=O)[C@H](CCCCNC(=O)CCS[C@@H]1O[C@H](CO)[C@H](O)[C@H](O)[C@H]1O)NC(=O)CCS[C@@H]1O[C@H](CO)[C@H](O)[C@H](O)[C@H]1O)C(=O)N[C@@H](CCC(=O)O)C(=O)N[C@H](C(=O)N[C@@H](CS)C(=O)N(C(C)=O)[C@H]1CCc2cc(OC)c(OC)c(OC)c2-c2ccc(OC)c(=O)cc21)C(C)C` (I: [Mpa](βGal)K(X2)DGP[Dap]PIEV-X1 / II: [Mpa](βGal)K(X2)DGP; amide I:6-II:C), the outcome with Jurkat [3] was inactive.
On to `COc1cc2c(c(OC)c1OC)-c1ccc(OC)c(=O)cc1[C@@H](N(C(C)=O)C(=O)[C@H](CS)NC(=O)[C@H](CC(=O)O)NC(=O)[C@H](Cc1cnc[nH]1)NC(=O)[C@H](CCCNC(=N)N)NC(=O)[C@@H](NC(=O)[C@H](CNC(=O)[C@H](C)NC(=O)[C@H](Cc1cnc[nH]1)NC(=O)[C@H](CCCNC(=N)N)NC(=O)CNC(=O)CCS[C@@H]1O[C@H](CO)[C@H](O)[C@H](O)[C@H]1O)NC(=O)[C@H](C)NC(=O)[C@H](Cc1cnc[nH]1)NC(=O)[C@H](CCCNC(=N)N)NC(=O)CNC(=O)CCS[C@@H]1O[C@H](CO)[C@H](O)[C@H](O)[C@H]1O)[C@@H](C)O)CC2` (I: [Mpa](βGal)GRHA[Dap]TRHD-X1 / II: [Mpa](βGal)GRHA; amide I:6-II:C) [listing 1 of 2 here], for which, in the series on MEF, the Activity was determined as 51%.
Turning to `COc1cc2c(c(OC)c1OC)-c1ccc(OC)c(=O)cc1[C@@H](N(C(C)=O)C(=O)[C@H](CS)NC(=O)[C@H](CCCCNC(=O)CCS[C@@H]1O[C@H](CO)[C@H](O)[C@H](O)[C@H]1O)NC(=O)[C@H](Cc1ccccc1)NC(=O)[C@H](CCCNC(=N)N)NC(=O)[C@H](CC(N)=O)NC(=O)[C@H](CNC(=O)[C@@H](NC(=O)[C@H](CCC(=O)O)NC(=O)[C@H](CC(=O)O)NC(=O)CNC(=O)CCS[C@@H]1O[C@H](CO)[C@H](O)[C@H](O)[C@H]1O)[C@@H](C)O)NC(=O)[C@@H](NC(=O)[C@H](CCC(=O)O)NC(=O)[C@H](CC(=O)O)NC(=O)CNC(=O)CCS[C@@H]1O[C@H](CO)[C@H](O)[C@H](O)[C@H]1O)[C@@H](C)O)CC2` (I: [Mpa](βGal)GDET[Dap]NRFK(X2)-X1 / II: [Mpa](βGal)GDET; amide I:6-II:C), the outcome with Jurkat [3] was inactive.
As to `COc1cc2c(c(OC)c1OC)-c1ccc(OC)c(=O)cc1[C@@H](N(C(C)=O)C(=O)[C@H](CS)NC(=O)[C@H](CC(=O)O)NC(=O)[C@H](Cc1cnc[nH]1)NC(=O)[C@H](CCCNC(=N)N)NC(=O)[C@@H](NC(=O)[C@H](CNC(=O)[C@H](C)NC(=O)[C@H](Cc1cnc[nH]1)NC(=O)[C@H](CCCNC(=N)N)NC(=O)CNC(=O)CCS[C@@H]1O[C@H](CO)[C@H](O)[C@H](O)[C@H]1O)NC(=O)[C@H](C)NC(=O)[C@H](Cc1cnc[nH]1)NC(=O)[C@H](CCCNC(=N)N)NC(=O)CNC(=O)CCS[C@@H]1O[C@H](CO)[C@H](O)[C@H](O)[C@H]1O)[C@@H](C)O)CC2` (I: [Mpa](βGal)GRHA[Dap]TRHD-X1 / II: [Mpa](βGal)GRHA; amide I:6-II:C) [listing 2 of 2 here], the Activity in the series on Jurkat [1] is recorded as 91%. Also, the CC50 in the series with Jurkat [2] is 1500 nM.
Take `CC[C@H](C)[C@H](NC(=O)[C@@H]1CCCN1C(=O)[C@H](CNC(=O)[C@@H]1CCCN1C(=O)CNC(=O)[C@H](CC(N)=O)NC(=O)[C@H](CCCCNC(=O)CCS[C@@H]1O[C@H](CO)[C@H](O)[C@H](O)[C@H]1O)NC(=O)CCS[C@@H]1O[C@H](CO)[C@H](O)[C@H](O)[C@H]1O)NC(=O)[C@@H]1CCCN1C(=O)CNC(=O)[C@H](CC(N)=O)NC(=O)[C@H](CCCCNC(=O)CCS[C@@H]1O[C@H](CO)[C@H](O)[C@H](O)[C@H]1O)NC(=O)CCS[C@@H]1O[C@H](CO)[C@H](O)[C@H](O)[C@H]1O)C(=O)N[C@@H](CCC(=O)O)C(=O)N[C@H](C(=O)N[C@@H](CS)C(=O)N(C(C)=O)[C@H]1CCc2cc(OC)c(OC)c(OC)c2-c2ccc(OC)c(=O)cc21)C(C)C` (I: [Mpa](βGal)K(X2)NGP[Dap]PIEV-X1 / II: [Mpa](βGal)K(X2)NGP; amide I:6-II:C): the outcome in the series with Jurkat [3] was inactive.
`COc1cc2c(c(OC)c1OC)-c1ccc(OC)c(=O)cc1[C@@H](N(C(C)=O)C(=O)[C@H](CS)NC(=O)[C@H](CC(=O)O)NC(=O)[C@H](CC(C)C)NC(=O)[C@H](Cc1ccc(O)cc1)NC(=O)[C@@H](NC(=O)[C@H](CNC(=O)[C@H](C)NC(=O)[C@H](CO)NC(=O)[C@H](CC(N)=O)NC(=O)[C@H](Cc1ccccc1)NC(=O)CCS[C@@H]1O[C@H](CO)[C@H](O)[C@H](O)[C@H]1O)NC(=O)[C@H](C)NC(=O)[C@H](CO)NC(=O)[C@H](CC(N)=O)NC(=O)[C@H](Cc1ccccc1)NC(=O)CCS[C@@H]1O[C@H](CO)[C@H](O)[C@H](O)[C@H]1O)[C@@H](C)O)CC2` (I: [Mpa](βGal)FNSA[Dap]TYLD-X1 / II: [Mpa](βGal)FNSA; amide I:6-II:C) [listing 2 of 2 here]: the Activity in the series on MEF is 6%.

The values above are taken from ChEMBL document CHEMBL1240485, “Glycopeptide dendrimer colchicine conjugates targeting cancer cells” (Bioorg Med Chem, 2010).
